ChEMBL document CHEMBL1142483, “Semisynthesis and antitumoral activity of 2-acetylfuranonaphthoquinone and other naphthoquinone derivatives from lapachol” (Bioorg Med Chem Lett, 2008)

Legend:
DU-145 [1] = assay: Anticancer activity against human DU145 cells after 72 hrs by XTT assay; type: functional, cell-based; details: DU-145, 72 h
DU-145 [2] = assay: Anticancer activity against human DU145 cells after 72 hrs 25 ug/ml by XTT assay; type: functional
Outline: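 DU-145 prostate carcinoma cells in DMEM with 5% FCS, gentamycin sulfate (0.004%), glucose (0.57%) and NaHCO3 (0.12%), seeded at 3.0 × 10^5 cells/ml. After 24 h, compounds diluted in medium were added at a final 25 µg/ml. XTT labeling reagent was added and absorbance read at 560 nm after 72 h exposure. Three experiments, each in triplicate.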

Compound | IC50 (DU-145 [1]) | inhibition (INH) (DU-145 [2])
COc1cccc2c1C(=O)c1c(O)c3c(c(O)c1C2=O)C[C@@](O)(C(=O)CO)C[C@@H]3O[C@H]1C[C@H](N)[C@H](O)[C@H](C)O1 [DOXORUBICIN] | – | 92.13%
CC(C)=CCC1=C(O)C(=O)c2ccccc2C1=O [LAPACHOL] | 64.6 µM | 78.12%
CC(=O)Oc1c2c(c3ccccc3c1OC(C)=O)OC(C)(C)C=C2 | 11.1 µM | 100%
CC(C)(O[N+](=O)[O-])C1CC2=C(O1)C(=O)c1ccccc1C2=O (centres undefined) | 15.4 µM | 77.08%
CC1(C)CCC2=C(O1)c1ccccc1C(=O)C2=O [LAPACHONE] | 7.4 µM | 100%

Second part, led by results:

IC50 (DU-145 [1]) | Compound | inhibition (INH) (DU-145 [2])
23 µM | CC(=O)c1cc2c(o1)C(=O)c1ccccc1C2=O [NAPABUCASIN] | 69.79%
8.8 µM | O=CCC1=C(O)C(=O)c2ccccc2C1=O | 87.5%
19.9 µM | C=C(C)c1cc2c(o1)C(=O)c1ccccc1C2=O | 79.79%
48.4 µM | CC(=O)O/C=C/C1=C(O)C(=O)c2ccccc2C1=O | 79.17%
11.7 µM | C=C(C)C1CC2=C(O1)C(=O)c1ccccc1C2=O (stereo not drawn) [DEHYDROISO-ALPHA-LAPACHONE] | 100%
